Experimental data collected from several papers.
Each line is one published result; the experiments were not run side by side. pIC50, pKd: −log10 of the molar value.

Structure (SMILES)	tested on	test	system	setting	measurement	result
CCCCCCCCCCCC(=O)NC(C)(C)C(=O)N1CCC[C@H]1C(=O)NC(C)(C)C(=O)NC(C)(C)C(=O)N1CCC[C@H]1C(=O)NC(C)(C)C(=O)NC(C)(C)C(=O)N1CCC[C@H]1C(=O)N[C@@H](C)C(=O)NC(C)(C)C(=O)NCCC(=O)N[C@@H](C)C(=O)NC(C)(C)C(=O)NC(C)(C)C(=O)NCCC(=O)NC(C)(C)C(=O)NC(C)(C)C(=O)NC(C)(C)C(=O)N[C@@H](C)C(=O)NCCC(=O)O	MDA-MB-231	cell growth or viability, MTT	–	24 h	pIC50	6.00
CC(C)[C@H](NC(=O)c1ccccc1NC(=O)c1ccccc1)C(=O)N[C@H](CO)C(C)C	MRC5	cell growth or viability, MTT	–	72 h	CC50	> 250 µM
CC(=O)NC(CC(C)C)C(=O)NC(CC(C)C)C(=O)NC(Cc1ccc(O)cc1)C(N)=O (centres unmarked)	ABCB1 (Cricetulus griseus, UniProt P21448)	binding, fluorescence	–	–	pKd	4.55
CC(C)=CCOc1c2occc2cc2ccc(=O)oc12	MRC5	cell growth or viability, MTT	–	24 h	pIC50	< 4.00
CN(C)CCc1c[nH]c2ccccc12	–	–	human, plasma	intravenous, 9 mg, 7 min, healthy volunteers, infusion	concentration	15.9 ng/mL
C=C(C)[C@@H]1CC[C@]2(NCCN3CCS(=O)(=O)CC3)CC[C@]3(C)[C@H](CC[C@@H]4[C@@]5(C)CC=C(C6=CC[C@@](COc7ncccc7C#N)(C(=O)O)CC6)C(C)(C)[C@@H]5CC[C@]43C)[C@@H]12	–	–	human, plasma	oral, 100 mg, 24 h, fed, tablet	concentration	408 ng/mL
COc1ccc(C(=O)Nc2ccccc2C(=O)N[C@H](C(=O)N[C@H](CO)C(C)C)C(C)C)cc1	MRC5	cell growth or viability, MTT	–	72 h	CC50	> 250 µM
CONC(=O)[C@H]1[C@@H](O)[C@@]2(O)c3c(OC)cc(OC)cc3O[C@@]2(c2ccc(OC)cc2)[C@@H]1c1ccccc1	MDA-MB-231	cell growth or viability, SRB	–	–	pIC50	8.72
